Source: ChEMBL document CHEMBL4130513, “Jozilebomines A and B, Naphthylisoquinoline Dimers from the Congolese Liana Ancistrocladus ileboensis, with Antiausterity Activities against the PANC-1 Human Pancreatic Cancer Cell Line” (J Nat Prod, 2017)
Activity calls are given as the source filed them. The calls are words filed in the database; no cut-off is given here.

Tests used:
PANC-1 [1] = assay: Antiausteritic activity against human PANC1 cells in nutrient-deprived medium measured after 24 hrs by WST8 assay; assay type: functional
How it was run: (§1)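 PANC-1 cells seeded at 1.5 × 10^4/well, attached 24 h in DMEM at 37 °C, 5% CO2. After two PBS washes, exposed to serially diluted samples in nutrient-rich DMEM or nutrient-deprived medium (pH 7.4) for 24 h. Then WST-8 (10% in DMEM) for 3 h, A450 read. Viability is relative to control and blank wells. PC50 is the concentration killing 50% of cells preferentially in NDM.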

PANC-1 [2] = assay: Inhibition of colony formation in human PANC1 cells pretreated for 24 hrs followed by compound washout measured after 10 days by crystal violet staining based assay; assay type: functional, cell-based
How it was run: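 PANC-1 cells plated at 500/well in DMEM and attached 24 h at 37 °C, 5% CO2. Exposed 24 h to compound (1.25 and 2.5 μM) in DMEM or to DMEM alone. Washed with PBS, then grown 10 d in fresh DMEM. Fixed with 4% formaldehyde and stained with crystal violet for 10 min. Colony area quantified; three independent experiments.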

HeLa = assay: Cytotoxicity against human HeLa cells assessed as reduction in cell viability after 72 hrs by CCK8 assay; assay type: functional, cell-based
How it was run: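 HeLa cells (DMEM, 10% FBS) plated at 2 × 10^3/well and attached 24 h at 37 °C, 5% CO2. After a PBS wash, serially diluted samples in DMEM were added for 72 h, with paclitaxel as positive control. Cells were washed, given 10% WST-8 (CCK-8) in DMEM for 3 h, and A450 was read. Viability was taken from three-well means, corrected against blank and control.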

PANC-1 [3] = assay: Induction of morphological changes in human PANC1 cells assessed as cell membrane rupture at 5 uM after 24 hrs by ethidium bromide/acridine orange staining based microscopic analysis; assay type: functional
How it was run: (§2)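 PANC-1 cells seeded at 1 × 10^6 per well and attached 24 h. After two PBS washes, treated in NDM with vehicle or 5 μM compound for 24 h. EB/AO dye mix (100 μg mL−1 each in PBS) added for 5 min. Imaged by phase contrast and red/green fluorescence at 20× objective.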

PANC-1 [4] = assay: Induction of morphological changes in human PANC1 cells assessed as disintegration of cell organelles at 5 uM after 24 hrs by ethidium bromide/acridine orange staining based microscopic analysis; assay type: functional; how it was run: as §2
PANC-1 [5] = assay: Cytotoxicity against human PANC1 cells in DMEM measured after 24 hrs by WST8 assay; assay type: cell-based; details: panc-1, 24 h; how it was run: as §1
Plasmodium falciparum = assay: Antiplasmodial activity against Plasmodium falciparum NF54 assessed as reduction in [3H]hypoxanthine incorporation pretreated for 48 hrs followed by [3H]hypoxanthine addition measured after 24 hrs by liquid scintillation counting method; assay type: functional, organism-based
L6 = assay: Cytotoxicity against rat L6 cells after 72 hrs by alamar blue staining based fluorescence assay; assay type: cell-based
Trypanosoma cruzi = assay: Antitrypanosomal activity against Trypanosoma cruzi trypomastigote forms infected in rat L6 cells after 96 hrs by CPRG/Nonidet substrate based photometric method; assay type: functional, organism-based
[6] = Selectivity index, ratio of IC50 for rat L6 cells to IC50 for Plasmodium falciparum NF54; assay type: toxicity
Leishmania donovani = assay: Antileishmanial activity against Leishmania donovani amastigote forms after 72 hrs by alamar blue staining based fluorescence assay; assay type: functional, organism-based
[7] = tested on: Trypanosoma brucei rhodesiense; assay: Antitrypanosomal activity against Trypanosoma brucei rhodesiense bloodstream forms after 72 hrs by alamar blue staining based fluorescence assay; assay type: functional, organism-based

Row | Structure (SMILES) | PC50 (PANC-1 [1]) | inhibition (PANC-1 [2]) | Activity (HeLa) | Activity (PANC-1 [3]) | Activity (PANC-1 [1]) | Activity (PANC-1 [4]) | IC50 (Plasmodium falciparum) | Ratio IC50 [6] | other results
1 | COc1cc(C[C@H]2C(=O)OC[C@@H]2Cc2ccc(OC)c(OC)c2)ccc1O [ARCTIGENIN] | 0.83 µM |  |  |  |  |  |  |  | 
2 | COc1cc(C)c(-c2ccc3c(c2O)[C@@H](C)N[C@H](C)C3)c2ccc(-c3c(C)c(-c4ccc5c(c4O)[C@@H](C)N[C@H](C)C5)c4cccc(OC)c4c3O)c(O)c12 (single isomer, unassigned; atropisomer 2) [listing 1 of 2 here] |  | Dose-dependent effect | Dose-dependent effect | Active | Dose-dependent effect | Active |  |  | 
3 | COc1cc(C)c(-c2ccc3c(c2O)[C@@H](C)N[C@H](C)C3)c2ccc(-c3c(C)c(-c4ccc5c(c4O)[C@@H](C)N[C@H](C)C5)c4cccc(OC)c4c3O)c(O)c12 (atropisomer, axis not shown) [listing 1 of 2 here] |  | Dose-dependent effect | Dose-dependent effect | Active | Dose-dependent effect | Active |  |  | 
4 | COc1cc(C)c(-c2ccc3c(c2O)[C@@H](C)N[C@H](C)C3)c2ccc(-c3c(C)c(-c4ccc5c(c4O)[C@@H](C)N[C@H](C)C5)c4cccc(OC)c4c3O)c(O)c12 (atropisomer, axis not shown) [listing 2 of 2 here] | 2.24 µM |  |  |  |  |  | 0.043 µM | 160 | Activity (PANC-1 [5]): Non-Toxic; IC50 (HeLa; Homo sapiens, HeLa, 72 h): 1.08 µM; IC50 (L6; Rattus norvegicus, L6, 72 h): 6.85 µM; IC50 (Trypanosoma cruzi; l6): 23.8 µM; IC50 (Leishmania donovani; Leishmania donovani, 72 h): 89.7 µM; IC50 ([7]; Trypanosoma brucei, 72 h): 0.732 µM
5 | COc1cc(C)c(-c2ccc3c(c2O)[C@@H](C)N[C@H](C)C3)c2ccc(-c3c(C)c(-c4ccc5c(c4O)[C@@H](C)N[C@H](C)C5)c4cccc(OC)c4c3O)c(O)c12 (single isomer, unassigned; atropisomer 2) [listing 2 of 2 here] | 0.87 µM |  |  |  |  |  | 0.102 µM | 52.3 | IC50 (HeLa; hela): 0.68 µM; IC50 (L6; l6): 5.33 µM; IC50 (Trypanosoma cruzi; Trypanosoma cruzi, L6, 96 h): 21.9 µM; IC50 (Leishmania donovani): 55.8 µM; IC50 [7]: 1.03 µM
